Experimental findings from ChEMBL document CHEMBL1133942, “Synthesis and bioactivities of novel pyridazine derivatives: inhibitors of interleukin-1 beta (IL-1beta) production” (Bioorg Med Chem Lett, 2001) are described below.

In one series the test system is HL-60. Nature of the series: Inhibitory concentration against interleukin-1 beta production in HL-60 cells stimulated with lipopolysaccharide (LPS). It is filed as functional, cell-based. To be noted: Homo sapiens. In a few lines:
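IC50 obtained by comparing IL-1β yield with an untreated control to which no test compound was added.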

Series [1] concerns Mus musculus. Nature of the series: Observation of behavior in mice following 30 mg/kg i.p. administration; No significant change. It is filed as functional, organism-based. Set-up: dose 30 mg/kg.
Series [2] relates to Mus musculus. Nature of the series: Observation of behavior in mice after ip administration at the dose of 30 mg/kg; Depression of spontaneous locomotor activity. It counts as functional, organism-based. Set-up: dose 30 mg/kg.
The subject of series [3] is Mus musculus. Kind of series: Observation of behavior in mice after ip administration at the dose of 30 mg/kg; Weak sedation. Set-up: dose 30 mg/kg. It is filed as functional, organism-based.
The test system of series [4] is Mus musculus. Kind of series: Observation of behavior in mice after ip administration at the dose of 30 mg/kg; symptoms were tremor, dyspnea, difficulty in walking and death. It counts as functional, organism-based. Set-up: dose 30 mg/kg.
For series [5], the species on record is Mus musculus. Kind of series: Number of dead mice/total number of mice used; 6/8. The following applies: in vivo. It is filed as ADME, organism-based.

As usually defined, the IC50 is the concentration at which inhibition is half-maximal. Lower therefore signals greater potency.

The source made the active and inactive calls. The calls are words filed in the database; no cut-off is given here.

`COc1ccc(-c2cc(Oc3ccncc3)nnc2-c2ccc(OC)cc2)cc1`: the IC50 with HL-60 turned out to be 1240 nM. Moreover, the Symptoms entry with Mus musculus [1] is “No significant change”. In turn, `COc1ccc(-c2cc(Nc3cc(OC)c(OC)c(OC)c3)nnc2-c2ccc(OC)cc2)cc1` had a concentration for half-maximal inhibition (IC50) with HL-60 of more than 100000 nM. For the same molecule, the Symptoms result with Mus musculus [1] is “No significant change”. The like results for `COc1ccc(-c2cc(Oc3ccc(Cl)cc3Cl)nnc2-c2ccc(OC)cc2)cc1` were, in that order, 2540 nM and “No significant change”. Consider `COc1ccc(-c2cc(Oc3c(F)c(F)c(F)c(F)c3F)nnc2-c2ccc(OC)cc2)cc1`, for which 40 nM corresponded to half-maximal inhibition with HL-60 (IC50). Also, the Symptoms result with Mus musculus [2] is reported as “Depression of spontaneous locomotor activity”. Regarding `COc1ccc(-c2cc(Oc3cccc([N+](=O)[O-])c3)nnc2-c2ccc(OC)cc2)cc1`, in the series with HL-60, the IC50 is 2360 nM. In the series on Mus musculus [1], the Symptoms result is “No significant change”. `COc1ccc(-c2cc(Oc3ccc(F)c(F)c3)nnc2-c2ccc(OC)cc2)cc1`: the IC50 in the series with HL-60 stood at 460 nM. Regarding `COc1ccc(-c2ncc(C#N)nc2-c2ccc(OC)cc2)cc1`, the IC50 in the series on HL-60 was 6600 nM. Besides, in the series on Mus musculus [3], the Symptoms result is “Weak sedation”. For the molecule `C[C@]12C=CC(=O)C=C1CCC1[C@@H]2[C@@H](O)C[C@@]2(C)[C@H]1CC[C@]2(O)C(=O)CO` (single isomer, unassigned) [PREDNISOLONE], inhibition with HL-60 was half-maximal at 760 nM (IC50). For the same molecule, the Symptoms result in the series with Mus musculus [1] is “inactive”. In the series with HL-60, `COc1ccc(-c2cc(Oc3ccc([N+](=O)[O-])cc3)nnc2-c2ccc(OC)cc2)cc1` returned an IC50 of 630 nM. Besides, the Symptoms result in the series on Mus musculus [1] was “No significant change”. The like results for `COc1ccc(-c2cc(Oc3ccccc3)nnc2-c2ccc(OC)cc2)cc1` were, in that order, 100 nM and “No significant change”. In the case of `COc1ccc(-c2cc(Oc3ccc(C#N)cc3)nnc2-c2ccc(OC)cc2)cc1`, the IC50 in the series with HL-60 was more than 100000 nM. Besides, the Symptoms entry with Mus musculus [1] was “No significant change”. In the series with HL-60, `COc1ccc(-c2cc(Oc3cccc(C#N)c3)nnc2-c2ccc(OC)cc2)cc1` displayed a concentration for half-maximal inhibition (IC50) of 160 nM.

Regarding `COc1ccc(-c2cc(NCc3ccccc3)nnc2-c2ccc(OC)cc2)cc1`, in the series on HL-60, the IC50 is more than 100000 nM. On to `COc1ccc(-c2cc(-c3ccccc3)nnc2-c2ccc(OC)cc2)cc1`, for which, in the series with HL-60, inhibition was half-maximal at 2810 nM (IC50). Moreover, the Symptoms result in the series with Mus musculus [1] was “No significant change”. In turn, `COc1ccc(-c2cc(Oc3cc(F)cc(F)c3)nnc2-c2ccc(OC)cc2)cc1` came in with a half-inhibitory concentration (IC50) in the series on HL-60 of 1380 nM. In addition, the Symptoms entry in the series with Mus musculus [1] is “No significant change”. For `COc1ccc(-c2cc(Sc3cc(Cl)c(Cl)c(Cl)c3)nnc2-c2ccc(OC)cc2)cc1`, the IC50 with HL-60 was found to be 200 nM. For the same molecule, the Symptoms result with Mus musculus [1] is “No significant change”. Molecule `COc1ccc(-c2cc(Oc3c(F)cccc3F)nnc2-c2ccc(OC)cc2)cc1` showed a 50% inhibitory concentration (IC50) with HL-60 of 350 nM. In the series with Mus musculus [1], the Symptoms entry is “No significant change”. Take `COc1ccc(-c2cc(Nc3ccc(F)cc3F)nnc2-c2ccc(OC)cc2)cc1`: 1920 nM corresponded to half-maximal inhibition with HL-60 (IC50). Besides, the Symptoms entry in the series with Mus musculus [1] was “No significant change”.

For the molecule `COc1ccc(-c2cnc(C#N)nc2-c2ccc(OC)cc2)cc1`, in the series with HL-60, the IC50 worked out at 2880 nM. For the same molecule, in the series on Mus musculus [1], the Symptoms result is “No significant change”. With `CCCN(c1cc(-c2ccc(OC)cc2)c(-c2ccc(OC)cc2)nn1)c1ccc(F)cc1F`, in the series on HL-60, the midpoint of inhibition, the IC50, lay at 3160 nM. The Symptoms entry in the series with Mus musculus [1] is “No significant change”.

On to `COc1ccc(-c2cc(Oc3cc(F)ccc3F)nnc2-c2ccc(OC)cc2)cc1`, for which it took 180 nM to reach half-maximal inhibition with HL-60 (IC50).

Consider `COc1ccc(-c2cc(Oc3cccc(F)c3F)nnc2-c2ccc(OC)cc2)cc1`, for which inhibition with HL-60 was half-maximal at 120 nM (IC50). The Symptoms entry in the series on Mus musculus [1] was “No significant change”. In turn, `COc1ccc(-c2cc(Sc3ccc(F)cc3F)nnc2-c2ccc(OC)cc2)cc1` displayed a half-inhibitory concentration (IC50) with HL-60 of 1870 nM. In addition, the Symptoms entry with Mus musculus [3] is “Weak sedation”.

Regarding `COc1ccc(-c2cc(Sc3ccccc3)nnc2-c2ccc(OC)cc2)cc1`, the IC50 in the series on HL-60 amounted to 20500 nM. In the series on Mus musculus [1], the Symptoms result is “No significant change”. `COc1ccc(-c2cc(Oc3c(F)c(F)cc(F)c3F)nnc2-c2ccc(OC)cc2)cc1`: in the series with HL-60, the half-maximal inhibitory concentration (IC50) is 190 nM. Besides, the Symptoms entry with Mus musculus [1] was “No significant change”.

Take `COc1ccc(-c2cc(Oc3ccccc3C#N)nnc2-c2ccc(OC)cc2)cc1`: the half-inhibitory concentration (IC50) in the series on HL-60 was 150 nM. Also, the Symptoms result in the series on Mus musculus [1] is “No significant change”. On to `COc1ccc(-c2cc(C#N)nnc2-c2ccc(OC)cc2)cc1`, for which the midpoint of inhibition in the series with HL-60, the IC50, lay at 90 nM. Moreover, in the series with Mus musculus [4], the Symptoms result is “Tremor, dyspnea, difficulty in walking and death”. Further, the Activity in the series listed under Mus musculus [5] was 6.

For the molecule `COc1ccc(Oc2cc(-c3ccc(OC)cc3)c(-c3ccc(OC)cc3)nn2)cc1`, half-maximal inhibition in the series with HL-60 (IC50) required 450 nM. Turning to `COc1ccc(-c2cc(Oc3ccc(F)cc3F)nnc2-c2ccc(OC)cc2)cc1`, the IC50 with HL-60 was 2320 nM. Also, the Symptoms entry in the series with Mus musculus [2] is recorded as “Depression of spontaneous locomotor activity”.
